Active and inactive are the calls of the source. No cut-off for these calls is given here.

For orientation: EC50 means the concentration at which the effect is half-maximal. As a reminder, the half-life is the time in which the quantity being followed falls by half. The bioavailability is the share of a dose that reaches the circulation, judged against a reference dose that is usually intravenous. As usually defined, the inhibition is the percentage by which the read-out fell short of the control. The term IC50 denotes the concentration at which inhibition is half-maximal. What is called Cmax is the highest concentration seen after dosing. By AUC(0-t) is commonly meant the area under the concentration-time curve up to a stated or last time point. Usually Tmax stands for the time from dosing to the highest level.

The target in data set [1] is T1, Sphingosine 1-phosphate receptor 1 (Homo sapiens, UniProt P21453). The data set can be described thus: Agonist activity at human S1P1 receptor. It counts as functional. The method, boiled down: (§1)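 Human S1P₁ cAMP HTRF read-out; each EC₅₀ is the mean of three or more replicates.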
T1 sequence (P21453 whole entry): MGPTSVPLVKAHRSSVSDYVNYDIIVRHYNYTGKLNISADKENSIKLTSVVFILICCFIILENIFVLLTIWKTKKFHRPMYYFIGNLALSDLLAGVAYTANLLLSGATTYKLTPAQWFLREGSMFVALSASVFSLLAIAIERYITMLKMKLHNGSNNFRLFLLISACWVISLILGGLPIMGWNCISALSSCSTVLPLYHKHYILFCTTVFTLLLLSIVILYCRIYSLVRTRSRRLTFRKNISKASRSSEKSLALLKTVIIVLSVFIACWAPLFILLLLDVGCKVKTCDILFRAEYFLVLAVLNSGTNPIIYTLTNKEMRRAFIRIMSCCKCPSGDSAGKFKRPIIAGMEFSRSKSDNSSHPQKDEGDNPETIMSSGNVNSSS
Data set [2] can be described thus: Half life in human. To be noted: in vivo. It counts as ADME, organism-based.
Data set [3] concerns Mus musculus. The data set can be described thus: Immunomodulatory activity BALB/C mouse assessed as induction of lymphopenia at 1 mg/kg, po after 5 hrs. In kind it is functional, organism-based. On the set-up: dose 1 mg/kg. An outline of the steps: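 Male BALB/c mice were given a single oral dose of 1.0 mg/kg or vehicle (0.5% methylcellulose). Blood lymphocytes were counted at one time point, 5 h post-dose, with n = 6 per dose group (mean ± SD). Lowering was judged relative to the vehicle group.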

Data set [4] has as its target T1, Sphingosine 1-phosphate receptor 1. As to the kind of experiment: Agonist activity at human S1P1 receptor expressed in HEK293 cells assessed as inhibition of forskolin-stimulated cAMP production after 1 hr by HTRF assay. In kind it is functional, cell-based. The method, boiled down:
as §1
(In general: Changes in cAMP serve as a functional read-out for many G protein-coupled receptors.)

The nature of data set [5]: Metabolic stability in human liver microsomes assessed as half life. In kind it is ADME, Microsome. A general note: Liver microsomes are a subcellular fraction often used to study metabolism.
Data set [6] addresses Sphingosine 1-phosphate receptor 5 (Homo sapiens, UniProt Q9H228). As to the kind of experiment: Agonist activity at recombinant human S1P5 receptor expressed in HEK293 cells after 2 hrs by beta-arrestin assay. In kind it is functional, cell-based.
Data set [7] deals with Salmonella typhimurium. The data set can be described thus: Mutagenic activity in Salmonella Typhimurium TA97a by Ames test in presence of S9 fraction. It counts as toxicity, organism-based. The conditions noted are these: salmonella enterica subsp. enterica serovar typhimurium.
In data set [8] the target is Sphingosine 1-phosphate receptor 1 (Rattus norvegicus, UniProt P48303). The data set can be described thus: Agonist activity at rat S1P1 receptor expressed in HEK293 cells assessed as inhibition of forskolin-stimulated cAMP production after 1 hr by HTRF assay. In kind it is functional, cell-based.
Data set [9] in a line: Oral bioavailability in Sprague-Dawley rat at 1.5 mg/kg. It counts as ADME, organism-based. The conditions noted are these: in vivo.
The target in data set [10] is hERG (KCNH2) (Homo sapiens, UniProt Q12809). The data set can be described thus: Inhibition of human ERG at 3 uM by patch clamp assay. (In general: In patch-clamp work, channel activity is measured electrically.)
hERG (KCNH2), sequence (Q12809 whole entry): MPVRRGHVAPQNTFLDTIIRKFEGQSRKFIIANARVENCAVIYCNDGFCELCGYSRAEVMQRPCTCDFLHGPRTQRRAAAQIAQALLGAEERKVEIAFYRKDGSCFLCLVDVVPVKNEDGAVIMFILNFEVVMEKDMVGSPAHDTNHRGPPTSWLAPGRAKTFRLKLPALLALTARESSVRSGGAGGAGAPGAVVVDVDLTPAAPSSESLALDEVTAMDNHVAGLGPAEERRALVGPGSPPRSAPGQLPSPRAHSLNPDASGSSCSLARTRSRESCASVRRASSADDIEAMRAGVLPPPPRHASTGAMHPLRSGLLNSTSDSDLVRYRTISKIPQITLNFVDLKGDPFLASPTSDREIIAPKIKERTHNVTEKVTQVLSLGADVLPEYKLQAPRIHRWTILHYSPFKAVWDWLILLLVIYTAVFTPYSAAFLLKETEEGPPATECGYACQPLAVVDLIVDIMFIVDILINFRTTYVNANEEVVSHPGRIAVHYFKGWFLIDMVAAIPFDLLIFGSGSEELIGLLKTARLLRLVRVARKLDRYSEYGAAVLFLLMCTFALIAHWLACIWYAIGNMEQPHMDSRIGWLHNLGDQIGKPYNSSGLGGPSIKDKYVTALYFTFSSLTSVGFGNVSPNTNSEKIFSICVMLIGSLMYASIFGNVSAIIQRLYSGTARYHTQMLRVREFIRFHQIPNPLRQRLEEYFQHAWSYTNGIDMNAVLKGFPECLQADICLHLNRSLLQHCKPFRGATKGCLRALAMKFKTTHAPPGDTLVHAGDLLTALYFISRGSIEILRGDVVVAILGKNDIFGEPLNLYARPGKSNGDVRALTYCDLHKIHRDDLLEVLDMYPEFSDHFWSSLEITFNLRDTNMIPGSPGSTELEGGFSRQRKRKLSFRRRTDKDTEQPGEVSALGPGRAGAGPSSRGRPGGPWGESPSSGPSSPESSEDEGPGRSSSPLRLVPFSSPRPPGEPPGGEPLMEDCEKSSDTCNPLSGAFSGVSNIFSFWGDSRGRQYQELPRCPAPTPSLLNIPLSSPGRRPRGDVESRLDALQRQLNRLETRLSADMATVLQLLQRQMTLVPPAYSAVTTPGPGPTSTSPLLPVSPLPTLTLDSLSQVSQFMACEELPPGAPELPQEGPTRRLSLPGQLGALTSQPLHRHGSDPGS
The subject of data set [11] is Salmonella typhimurium. The data set can be described thus: Mutagenic activity in Salmonella Typhimurium TA97a by Ames test in absence of S9 fraction. In kind it is toxicity, organism-based. The conditions noted are these: salmonella enterica subsp. enterica serovar typhimurium.
Data set [12] relates to Salmonella typhimurium. The data set can be described thus: Mutagenic activity in Salmonella Typhimurium TA100 by Ames test in absence of S9 fraction. It counts as toxicity, organism-based. The conditions noted are these: salmonella enterica subsp. enterica serovar typhimurium.
For data set [13], the target named is Sphingosine 1-phosphate receptor 2 (Homo sapiens, UniProt O95136). The data set can be described thus: Agonist activity at recombinant human S1P2 receptor expressed in HEK293 cells after 2 hrs by beta-arrestin assay. In kind it is functional, cell-based.
Sphingosine 1-phosphate receptor 2, sequence (O95136 whole entry): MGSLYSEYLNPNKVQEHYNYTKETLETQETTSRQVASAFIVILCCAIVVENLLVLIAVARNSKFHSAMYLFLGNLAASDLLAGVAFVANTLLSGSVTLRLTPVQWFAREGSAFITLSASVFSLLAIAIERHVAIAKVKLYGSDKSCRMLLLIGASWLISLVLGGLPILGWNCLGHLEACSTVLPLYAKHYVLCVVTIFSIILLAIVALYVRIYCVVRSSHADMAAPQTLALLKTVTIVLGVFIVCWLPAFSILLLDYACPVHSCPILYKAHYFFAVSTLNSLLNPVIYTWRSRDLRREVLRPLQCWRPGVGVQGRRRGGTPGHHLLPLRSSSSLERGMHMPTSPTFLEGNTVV
The target of data set [14] is Cytochrome P450 2C9 (Homo sapiens, UniProt P11712). As to the kind of experiment: Inhibition of CYP2C9. In kind it is ADME.
Cytochrome P450 2C9, sequence (P11712 whole entry): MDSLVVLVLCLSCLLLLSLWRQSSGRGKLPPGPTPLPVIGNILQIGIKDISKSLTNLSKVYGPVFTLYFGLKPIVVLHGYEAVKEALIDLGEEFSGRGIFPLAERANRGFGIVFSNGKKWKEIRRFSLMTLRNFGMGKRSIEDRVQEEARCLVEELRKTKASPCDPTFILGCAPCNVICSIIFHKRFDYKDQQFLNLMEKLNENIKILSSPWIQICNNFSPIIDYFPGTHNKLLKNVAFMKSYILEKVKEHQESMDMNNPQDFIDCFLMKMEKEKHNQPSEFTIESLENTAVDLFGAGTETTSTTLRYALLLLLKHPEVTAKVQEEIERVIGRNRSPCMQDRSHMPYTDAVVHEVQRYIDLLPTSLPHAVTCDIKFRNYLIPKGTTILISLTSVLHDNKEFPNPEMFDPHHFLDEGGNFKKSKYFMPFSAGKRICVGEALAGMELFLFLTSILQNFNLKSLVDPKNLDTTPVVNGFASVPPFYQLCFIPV
Data set [15] concerns the target T2, Cytochrome P450 1A2 (Homo sapiens, UniProt P05177).
T2 sequence (P05177 whole entry): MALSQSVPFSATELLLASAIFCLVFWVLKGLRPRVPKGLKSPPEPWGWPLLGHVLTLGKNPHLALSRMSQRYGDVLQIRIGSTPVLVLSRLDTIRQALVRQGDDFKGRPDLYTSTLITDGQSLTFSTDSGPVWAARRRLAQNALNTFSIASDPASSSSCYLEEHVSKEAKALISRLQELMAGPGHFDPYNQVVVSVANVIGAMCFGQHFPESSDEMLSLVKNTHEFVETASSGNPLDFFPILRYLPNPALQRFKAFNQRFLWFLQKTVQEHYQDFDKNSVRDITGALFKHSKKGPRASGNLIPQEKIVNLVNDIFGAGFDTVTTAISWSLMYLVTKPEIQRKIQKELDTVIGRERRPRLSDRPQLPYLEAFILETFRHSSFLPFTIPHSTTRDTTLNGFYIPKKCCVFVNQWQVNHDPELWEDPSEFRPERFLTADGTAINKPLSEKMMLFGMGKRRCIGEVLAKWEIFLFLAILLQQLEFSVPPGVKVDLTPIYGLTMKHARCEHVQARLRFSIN
The data set can be described thus: Inhibition of CYP1A2. It counts as ADME.

Data set [16] in a line: Cmax in Sprague-Dawley rat at 1 mg/kg, iv and 1.5 mg/kg, po. It counts as ADME, organism-based. The conditions noted are these: in vivo.
Data set [17] deals with Sphingosine 1-phosphate receptor 3 (Homo sapiens, UniProt Q99500). As to the kind of experiment: Agonist activity at recombinant human S1P3 receptor expressed in HEK293 cells after 2 hrs by beta-arrestin assay. In kind it is functional, cell-based.
Sphingosine 1-phosphate receptor 3, sequence (Q99500 whole entry): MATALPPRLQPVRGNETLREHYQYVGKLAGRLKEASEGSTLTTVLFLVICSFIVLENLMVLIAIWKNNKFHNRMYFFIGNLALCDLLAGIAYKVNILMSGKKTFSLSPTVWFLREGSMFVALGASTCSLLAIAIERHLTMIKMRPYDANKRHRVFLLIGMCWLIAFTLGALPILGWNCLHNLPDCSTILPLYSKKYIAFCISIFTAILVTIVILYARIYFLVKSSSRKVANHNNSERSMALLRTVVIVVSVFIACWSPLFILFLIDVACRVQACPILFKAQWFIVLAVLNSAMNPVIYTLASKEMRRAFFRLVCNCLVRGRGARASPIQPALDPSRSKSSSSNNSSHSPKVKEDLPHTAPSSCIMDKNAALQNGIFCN
For data set [18], the system named is Salmonella typhimurium. The data set can be described thus: Mutagenic activity in Salmonella Typhimurium TA1535 by Ames test in absence of S9 fraction. It counts as toxicity, organism-based. The conditions noted are these: salmonella enterica subsp. enterica serovar typhimurium.
In data set [19] the test system is Salmonella typhimurium. The data set can be described thus: Mutagenic activity in Salmonella Typhimurium TA98 by Ames test in absence of S9 fraction. It counts as toxicity, organism-based. To be noted: salmonella enterica subsp. enterica serovar typhimurium.
A short description of data set [20]: Metabolic stability in rat liver microsomes assessed as half life. In kind it is ADME, Microsome.
The nature of data set [21]: Clearance in Sprague-Dawley rat at 1 mg/kg, iv and 1.5 mg/kg, po. It counts as ADME, organism-based. To be noted: in vivo.
Data set [22] deals with Salmonella typhimurium. As to the kind of experiment: Mutagenic activity in Salmonella Typhimurium TA98 by Ames test in presence of S9 fraction. In kind it is toxicity, organism-based. The conditions noted are these: salmonella enterica subsp. enterica serovar typhimurium.
Data set [23] can be described thus: Agonist activity at dog S1P1 receptor expressed in HEK293 cells assessed as inhibition of forskolin-stimulated cAMP production after 1 hr by HTRF assay. It counts as functional, cell-based. To be noted: HEK293, 1 h.
Data set [24] has as its target Voltage-gated inwardly rectifying potassium channel KCNH2 (Homo sapiens, UniProt Q12809). The data set can be described thus: Displacement of [3H]astemizole from human ERG.
For data set [25], the system named is Salmonella typhimurium. As to the kind of experiment: Mutagenic activity in Salmonella Typhimurium TA1535 by Ames test in presence of S9 fraction. It counts as toxicity, organism-based. To be noted: salmonella enterica subsp. enterica serovar typhimurium.
The target of data set [26] is Cytochrome P450 3A4 (Homo sapiens, UniProt P08684). As to the kind of experiment: Inhibition of CYP3A4. In kind it is ADME.
Cytochrome P450 3A4, sequence (P08684 whole entry): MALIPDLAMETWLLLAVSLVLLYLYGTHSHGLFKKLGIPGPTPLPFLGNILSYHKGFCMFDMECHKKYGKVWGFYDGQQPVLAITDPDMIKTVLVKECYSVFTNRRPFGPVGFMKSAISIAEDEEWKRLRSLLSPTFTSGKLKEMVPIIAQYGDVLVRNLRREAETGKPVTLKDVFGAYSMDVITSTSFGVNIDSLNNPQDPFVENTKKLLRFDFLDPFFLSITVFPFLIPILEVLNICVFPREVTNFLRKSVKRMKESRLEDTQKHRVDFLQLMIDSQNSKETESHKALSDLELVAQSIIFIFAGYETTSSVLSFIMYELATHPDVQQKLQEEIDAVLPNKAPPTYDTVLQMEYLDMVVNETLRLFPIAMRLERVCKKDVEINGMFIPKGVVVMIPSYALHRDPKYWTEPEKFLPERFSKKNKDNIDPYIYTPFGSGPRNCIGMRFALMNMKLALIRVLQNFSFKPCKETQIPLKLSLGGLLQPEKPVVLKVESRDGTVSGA
The nature of data set [27]: Half life in Sprague-Dawley rat at 1 mg/kg, iv and 1.5 mg/kg, po. In kind it is ADME, organism-based. To be noted: in vivo.
Data set [28] addresses Sphingosine 1-phosphate receptor 1 (Mus musculus, UniProt O08530). The data set can be described thus: Agonist activity at mouse S1P1 receptor expressed in HEK293 cells assessed as inhibition of forskolin-stimulated cAMP production after 1 hr by HTRF assay. In kind it is functional, cell-based.
A short description of data set [29]: Agonist activity at monkey S1P1 receptor expressed in HEK293 cells assessed as inhibition of forskolin-stimulated cAMP production after 1 hr by HTRF assay. It counts as functional, cell-based. To be noted: Macaca mulatta, HEK293, 1 h.
Data set [30] can be described thus: AUC (0 to last) in Sprague-Dawley rat at 1 mg/kg, iv and 1.5 mg/kg, po. In kind it is ADME, organism-based. To be noted: plasma.
For data set [31], the target named is T3, Sphingosine 1-phosphate receptor 4 (Homo sapiens, UniProt O95977).
T3 sequence (O95977 whole entry): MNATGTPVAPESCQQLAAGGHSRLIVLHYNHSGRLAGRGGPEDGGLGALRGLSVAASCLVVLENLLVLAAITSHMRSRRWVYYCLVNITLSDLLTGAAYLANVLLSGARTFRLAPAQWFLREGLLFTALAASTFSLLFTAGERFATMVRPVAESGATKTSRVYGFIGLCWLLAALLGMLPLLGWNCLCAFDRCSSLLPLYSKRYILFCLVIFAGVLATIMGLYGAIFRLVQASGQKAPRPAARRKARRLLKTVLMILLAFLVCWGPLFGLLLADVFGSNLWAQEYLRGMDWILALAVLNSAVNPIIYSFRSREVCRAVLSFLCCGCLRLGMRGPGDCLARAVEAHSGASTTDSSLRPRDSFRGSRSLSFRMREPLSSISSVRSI
The data set can be described thus: Agonist activity at recombinant human S1P4 receptor expressed in HEK293 cells after 2 hrs by beta-arrestin assay. In kind it is functional, cell-based.

Data set [32] in a line: Tmax in Sprague-Dawley rat at 1 mg/kg, iv and 1.5 mg/kg, po. It counts as ADME, organism-based. The conditions noted are these: in vivo.
Data set [33] can be described thus: Protein binding in human. It counts as ADME, organism-based. To be noted: in vivo, read-out: PB (converted).
Data set [34] has as its target Cytochrome P450 2D6 (Homo sapiens, UniProt P10635). As to the kind of experiment: Inhibition of CYP2D6. In kind it is ADME.
The subject of data set [35] is Salmonella typhimurium. The data set can be described thus: Mutagenic activity in Salmonella Typhimurium TA100 by Ames test in presence of S9 fraction. The conditions noted are these: salmonella enterica subsp. enterica serovar typhimurium. In kind it is toxicity, organism-based.
A short description of data set [36]: Volume of distribution at steady state in Sprague-Dawley rat at 1 mg/kg, iv and 1.5 mg/kg, po. It counts as ADME, organism-based. The conditions noted are these: in vivo, read-out: Vdss.
The target of data set [37] is Cytochrome P450 2C19 (Homo sapiens, UniProt P33261). The data set can be described thus: Inhibition of CYP2C19. It counts as ADME.
Cytochrome P450 2C19, sequence (P33261 whole entry): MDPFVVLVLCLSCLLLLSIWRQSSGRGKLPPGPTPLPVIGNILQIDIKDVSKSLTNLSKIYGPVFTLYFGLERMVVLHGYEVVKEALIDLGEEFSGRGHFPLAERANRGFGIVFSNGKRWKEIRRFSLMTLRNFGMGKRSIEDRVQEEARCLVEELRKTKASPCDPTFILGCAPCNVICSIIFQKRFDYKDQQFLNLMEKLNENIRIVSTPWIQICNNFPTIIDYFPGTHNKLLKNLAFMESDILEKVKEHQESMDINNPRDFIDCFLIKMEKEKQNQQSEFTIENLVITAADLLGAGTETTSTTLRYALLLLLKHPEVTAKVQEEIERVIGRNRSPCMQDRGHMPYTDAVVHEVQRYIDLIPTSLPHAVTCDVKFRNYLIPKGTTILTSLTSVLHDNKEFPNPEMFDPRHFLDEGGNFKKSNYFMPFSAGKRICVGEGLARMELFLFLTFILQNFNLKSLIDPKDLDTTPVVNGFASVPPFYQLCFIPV
The target of data set [38] is T1, Sphingosine 1-phosphate receptor 1. The data set can be described thus: Agonist activity at recombinant human S1P1 receptor expressed in HEK293 cells after 2 hrs by beta-arrestin assay. In kind it is functional, cell-based.

Cytochrome P450 2D6, sequence (P10635 whole entry): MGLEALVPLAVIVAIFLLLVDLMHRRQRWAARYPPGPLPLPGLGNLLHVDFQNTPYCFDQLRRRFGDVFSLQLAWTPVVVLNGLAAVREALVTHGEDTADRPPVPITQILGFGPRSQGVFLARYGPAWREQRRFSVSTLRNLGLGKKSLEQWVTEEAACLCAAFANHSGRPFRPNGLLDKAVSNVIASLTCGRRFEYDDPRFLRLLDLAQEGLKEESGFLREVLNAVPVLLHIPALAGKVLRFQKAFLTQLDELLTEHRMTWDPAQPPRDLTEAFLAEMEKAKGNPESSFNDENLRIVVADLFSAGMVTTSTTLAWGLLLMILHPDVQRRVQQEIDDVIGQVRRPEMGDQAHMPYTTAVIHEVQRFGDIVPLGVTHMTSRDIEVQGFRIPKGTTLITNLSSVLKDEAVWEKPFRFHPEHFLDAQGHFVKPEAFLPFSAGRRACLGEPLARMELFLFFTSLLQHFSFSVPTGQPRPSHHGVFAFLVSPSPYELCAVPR
Sphingosine 1-phosphate receptor 1 (Mus musculus, UniProt O08530), sequence (O08530 whole entry): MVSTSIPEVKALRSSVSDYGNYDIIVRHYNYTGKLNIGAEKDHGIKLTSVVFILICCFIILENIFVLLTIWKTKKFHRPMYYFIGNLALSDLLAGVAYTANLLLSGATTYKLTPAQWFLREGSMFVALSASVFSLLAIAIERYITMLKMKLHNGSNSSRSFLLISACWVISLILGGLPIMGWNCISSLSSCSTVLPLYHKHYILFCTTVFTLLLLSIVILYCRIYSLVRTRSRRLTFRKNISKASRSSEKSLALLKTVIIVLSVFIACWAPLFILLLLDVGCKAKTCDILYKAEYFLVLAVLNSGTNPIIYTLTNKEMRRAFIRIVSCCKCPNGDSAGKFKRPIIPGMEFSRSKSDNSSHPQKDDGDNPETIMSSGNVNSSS

Take `C=CCN(c1ccccc1)S(=O)(=O)c1cc(Cl)cc(Cl)c1`: the half-maximal effective concentration (EC50) in [1] is 6.7 nM.

In the case of `CCCCCCCCc1ccc(CCC(N)(CO)CO)cc1.Cl` [FINGOLIMOD HYDROCHLORIDE], the half-life in data set [2] was 144 h.

In the case of `CCN(c1ccc2[nH]ncc2c1)S(=O)(=O)c1cc(C(F)(F)F)cc(C(F)(F)F)c1`, the EC50 in data set [1] turned out to be 372 nM.

Take `O=C(O)CCc1nc2cc(-c3noc(-c4cc(C(F)(F)F)cc(C(F)(F)F)c4)n3)ccc2[nH]1`: the outcome in data set [3] was inactive. Also, the concentration giving a half-maximal response (EC50) in data set [4] amounted to 1.2 nM.

Take `O=C(O)CCC(=O)N1CCc2cc(-c3noc(-c4cc(C(F)(F)F)cc(C(F)(F)F)c4)n3)ccc21`: the results for the half-life in data set [5], in [20] and in data set [27] were above 1 h, above 1 h and 8.5 h, respectively. Moreover, the EC50 in data set [6] was 88 nM; in data set [8], 1.3 nM; in [13], above 100000 nM; in data set [4], 4.6 nM; in [17], 3100 nM; in data set [23] it was 1.3 nM. For the same compound, the 50% effective concentration (EC50) was determined as 1.4 nM in [28], 1.1 nM in data set [29], 160 nM in data set [31] and 39 nM in data set [38]. In addition, the Activity result in data set [7], in data set [11], in data set [12], in data set [18], in data set [19] and in [22] was “Non-toxic” throughout. Further, the Activity entry in data set [25] and in [35] was “Non-toxic” throughout. Further, the bioavailability in data set [9] was 50.2%. The compound also displayed an inhibition at 3 µM in data set [10] below 10%. Further, the result in [3] was Active. In addition, the IC50 in data set [14] was 34800 nM; in data set [15] it was above 50000 nM; in [24], above 100000 nM; in data set [26], above 50000 nM; in data set [34] it was above 50000 nM; in data set [37] it was above 50000 nM. In addition, the Cmax in data set [16] turned out to be 1740 ng/mL. The compound also showed a clearance in [21] of 0.633 mL/min/kg. In [30], this compound showed an exposure AUC(0-t) of 16000 ng·h/mL. In data set [32], the Tmax stood at 3 h. The fraction unbound in data set [33] was 0.006. Besides, the Vd in data set [36] was 0.564 L/kg.

The values are drawn from ChEMBL document CHEMBL1914334, “Discovery and characterization of potent and selective 4-oxo-4-(5-(5-phenyl-1,2,4-oxadiazol-3-yl)indolin-1-yl)butanoic acids as S1P₁ agonists” (Bioorg Med Chem Lett, 2011).
